Assay results as given in publication PMC8412899 (ACS Omega, 2021).

Tests used:
[1] = Atropoisomer stability in solution; assay type: physicochemical
MCL-1 [2] = molecular target: T1, MCL-1 (Homo sapiens, UniProt Q07820); test: FP; assay type: binding; details: FP MCL-1 Ki
MCL-1 [3] = molecular target: T1, MCL-1; test: QA; assay type: binding; details: for Ki: QA MCL-1 Ki
NCI-H929 cells = test: MTT cell viability assay of NCI H929 cell line; assay type: cell-based; details: for loss of cellular activity: compared to 13
cleaved PARP = test: In vivo PD: increase of cleaved PARP in AMO1 xenografted mice; details: for PARP activation (fold): AMO1 xenografted mice, 16 h after i.v. bolus treatment at 12.5 mg/kg
Summary of the method: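 Female CB-17 SCID mice (6–7 weeks) were implanted s.c. with 5 × 10⁶ AMO-1 cells in 50:50 medium:Matrigel. At ~200 mm³ tumor volume they were randomized, n = 3 per group. Test compound in 20% HPbCD/25 mM HCl was given as a single 12.5 mg/kg i.v. bolus. Cleaved PARP increase was measured in tumors 16 h later.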

[4] = indole analogue versus preceding benzofurane/benzothiophene analogues

T1 sequence (Q07820 whole entry): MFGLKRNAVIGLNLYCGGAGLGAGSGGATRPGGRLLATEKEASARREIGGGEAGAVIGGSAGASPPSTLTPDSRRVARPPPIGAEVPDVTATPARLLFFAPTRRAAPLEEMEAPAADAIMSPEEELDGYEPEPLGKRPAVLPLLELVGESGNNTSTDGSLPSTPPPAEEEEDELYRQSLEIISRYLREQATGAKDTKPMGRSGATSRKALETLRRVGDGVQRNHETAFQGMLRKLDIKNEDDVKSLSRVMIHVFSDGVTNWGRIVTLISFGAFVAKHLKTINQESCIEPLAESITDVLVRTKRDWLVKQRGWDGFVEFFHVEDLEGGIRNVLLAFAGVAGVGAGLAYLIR

What does the source list for CCc1c(-c2cccc(Cl)c2C)c2c(N[C@H](Cc3ccccc3)C(=O)O)ncnc2n1C (single isomer, unassigned) [Compound 2b, N-[(5Sa)-5-(3-Chloro-2-methylphenyl)-6-ethyl-7-methyl-7H-pyrrolo[2,3-d]pyrimidin-4-yl]-D-phenylalanine]?
atropoisomer stability [1]: stable under the testing conditions; Ki (MCL-1 [2]): 8700 nM

With COc1ccccc1-c1nccc(COc2ccccc2C[C@@H](Nc2nccc3sc(-c4ccc(F)cc4)c(-c4ccc(OCCN5CCN(C)CC5)c(Cl)c4C)c23)C(=O)O)n1 [Compound 19, N-[3-{3-Chloro-2-methyl-4-[2-(4-methylpiperazin-1-yl)ethoxy]phenyl}-2-(4-fluorophenyl)thieno[3,2-c]pyridin-4-yl]-2-{[2-(2-methoxyphenyl)pyrimidin-4-yl]methoxy}-D-phenylalanine] as the molecule, how does the Ki (MCL-1 [3]) read?
Its Ki is 1.2 nM.

And the drop in affinity (MCL-1 [3]; compared to 16b)?
Its drop in affinity is 2–4 fold.

What about the “drop in cellular activity” value (NCI-H929 cells; compared to 16b) of the same molecule?
Its value is 2–4 fold.

With Cc1c(Cl)cccc1-c1c2n(c3ncnc(N[C@H](Cc4ccccc4)C(=O)O)c13)CCC2 [Compound 11, N-[5-(3-Chloro-2-methylphenyl)-7,8-dihydro-6H-pyrimido[5,4-b]pyrrolizin-4-yl]-D-phenylalanine] as the molecule, how does the atropoisomer stability [1] read?
The atropoisomer stability was “facile interconversion of the atropoisomers in solution”.

With COc1ccccc1-c1nccc(COc2ccccc2C[C@@H](Oc2ccnc3sc(-c4ccc(F)cc4)c(-c4ccc(OCCN5CCN(C)CC5)c(Cl)c4C)c23)C(=O)O)n1 [Compound 17, (2R)-2-{[(3Sa)-3-{3-Chloro-2-methyl-4-[2-(4-methylpiperazin-1-yl)ethoxy]phenyl}-2-(4-fluorophenyl)thieno[2,3-b]pyridin-4-yl]oxy}-3-(2-{[2-(2-methoxyphenyl)pyrimidin-4-yl]methoxy}phenyl)propanoic Acid] as the molecule, how does the “PARP activation (fold)” value (cleaved PARP) read?
The value was 12 fold.

And the Ki (MCL-1 [3])?
Its Ki is 0.1 nM.

Which Ki (MCL-1 [3]) does the source give for COc1ccccc1-c1nccc(COc2ccccc2C[C@@H](Nc2ccnc3sc(-c4ccc(F)cc4)c(-c4ccc(OCCN5CCN(C)CC5)c(Cl)c4C)c23)C(=O)O)n1 [Compound 18, N-[3-{3-Chloro-2-methyl-4-[2-(4-methylpiperazin-1-yl)ethoxy]phenyl}-2-(4-fluorophenyl)thieno[2,3-b]pyridin-4-yl]-2-{[2-(2-methoxyphenyl)pyrimidin-4-yl]methoxy}-D-phenylalanine] here?
The Ki was 0.1 nM.

For COc1ccccc1-c1nccc(COc2ccccc2C[C@@H](Nc2ncnc3sc(-c4ccc(F)cc4)c(-c4ccc(OCCN5CCN(C)CC5)c(Cl)c4C)c23)C(=O)O)n1 [Compound 16b, N-[(5Sa)-5-{3-Chloro-2-methyl-4-[2-(4-methylpiperazin-1-yl)ethoxy]phenyl}-6-(4-fluorophenyl)thieno[2,3-d]pyrimidin-4-yl]-2-{[2-(2-methoxyphenyl)pyrimidin-4-yl]methoxy}-D-phenylalanine], which Ki (MCL-1 [3]) is on record?
The Ki was 0.303 nM.

What does the source list for COc1ccccc1-c1nccc(COc2ccccc2C[C@@H](Oc2ncnc3c2c(-c2ccc(OCCN4CCN(C)CC4)c(Cl)c2C)c(-c2ccc(F)cc2)n3C)C(=O)O)n1 [Compound 23, (2R)-2-[(5Sa)-5-[3-Chloro-2-methyl-4-[2-(4-methylpiperazin-1-yl)ethoxy]phenyl]-6-(4-fluorophenyl)-7-methyl-pyrrolo[2,3-d]pyrimidin-4-yl]oxy-3-[2-[[2-(2-methoxyphenyl)pyrimidin-4-yl]methoxy]phenyl]propanoic Acid]?
PARP activation (fold) (cleaved PARP): 5 fold; atropoisomer stability [1]: rapid isomerization; Ki (MCL-1 [3]): 0.64 nM; fold less active (MCL-1 [3]; compared to 16a, affinity and activity): about 20 fold

With COc1ccccc1C[C@@H](Oc1cccc2oc(-c3ccc(F)cc3)c(-c3ccc(OCCN4CCN(C)CC4)c(Cl)c3C)c12)C(=O)O [Compound 14, (2R)-2-{[(3Sa)-3-{3-Chloro-2-methyl-4-[2-(4-methylpiperazin-1-yl)ethoxy]phenyl}-2-(4-fluorophenyl)-1-benzofuran-4-yl]oxy}-3-(2-methoxyphenyl)propanoic Acid] as the molecule, how does the Ki (MCL-1 [2]) read?
Its Ki is 820 nM.

What about the “loss of cellular activity” value (NCI-H929 cells) of the same molecule?
The value was “more than 10 fold”.

Which results are given for COc1ccccc1-c1nccc(COc2ccccc2C[C@@H](Oc2nccc3nc(-c4ccc(F)cc4)c(-c4ccc(OCCN5CCN(C)CC5)c(Cl)c4C)n23)C(=O)O)n1 [Compound 26, (2R)-2-{[(3Ra)-3-{3-Chloro-2-methyl-4-[2-(4-methylpiperazin-1-yl)ethoxy]phenyl}-2-(4-fluorophenyl)imidazo[1,2-c]pyrimidin-5-yl]oxy}-3-(2-{[2-(2-methoxyphenyl)pyrimidin-4-yl]methoxy}phenyl)propanoic Acid]?
Ki (MCL-1 [3]): 8.2 nM; drop in affinity (MCL-1 [3]; compared to 16a): 200 fold; drop in cellular activity (NCI-H929 cells; compared to 16a): 200 fold

What does the source list for COc1ccccc1C[C@@H](Oc1cccc2cc(-c3ccc(F)cc3)n(-c3ccc(OCCN4CCN(C)CC4)c(Cl)c3C)c12)C(=O)O [Compound 15, (2R)-2-{[(1Ra)-1-{3-Chloro-2-methyl-4-[2-(4-methylpiperazin-1-yl)ethoxy]phenyl}-2-(4-fluorophenyl)-1H-indol-7-yl]oxy}-3-(2-methoxyphenyl)propanoic Acid]?
Ki (MCL-1 [2]): 47 nM; loss of cellular activity (NCI-H929 cells): more than 10 fold

Which results are given for COc1ccccc1-c1nccc(COc2ccccc2C[C@@H](Nc2ncnc3oc(-c4ccc(F)cc4)c(-c4ccc(OCCN5CCN(C)CC5)c(Cl)c4C)c23)C(=O)O)n1 [Compound 25, N-[(5Sa)-5-{3-Chloro-2-methyl-4-[2-(4-methylpiperazin-1-yl)ethoxy]phenyl}-6-(4-fluorophenyl)furo[2,3-d]pyrimidin-4-yl]-2-{[2-(2-methoxyphenyl)pyrimidin-4-yl]methoxy}-D-phenylalanine]?
PARP activation (fold) (cleaved PARP): 60 fold; PARP activation, fold less (cleaved PARP; than for the hydroxy acid analogue): about 2 fold; atropoisomer stability [1]: stable in solution; Ki (MCL-1 [3]): 0.61 nM

Which “PARP activation (fold)” value (cleaved PARP) does the source give for COc1ccccc1-c1nccc(COc2ccccc2C[C@@H](Oc2cccc3sc(-c4ccc(F)cc4)c(-c4ccc(OCCN5CCN(C)CC5)c(Cl)c4C)c23)C(=O)O)n1 [Compound 20, (2R)-2-{[(3Sa)-3-{3-Chloro-2-methyl-4-[2-(4-methylpiperazin-1-yl)ethoxy]phenyl}-2-(4-fluorophenyl)-1-benzothiophen-4-yl]oxy}-3-(2-{[2-(2-methoxyphenyl)pyrimidin-4-yl]methoxy}phenyl)propanoic Acid] here?
Its value is 156 fold.

And the Ki (MCL-1 [3])?
Its Ki is 1.8 nM.

Which Ki (MCL-1 [3]) does the source give for COc1ccccc1-c1nccc(COc2ccccc2C[C@@H](Oc2cccc3oc(-c4ccc(F)cc4)c(-c4ccc(OCCN5CCN(C)CC5)c(Cl)c4C)c23)C(=O)O)n1 [Compound 21, (2R)-2-{[(3Sa)-3-{3-Chloro-2-methyl-4-[2-(4-methylpiperazin-1-yl)ethoxy]phenyl}-2-(4-fluorophenyl)-1-benzofuran-4-yl]oxy}-3-(2-{[2-(2-methoxyphenyl)pyrimidin-4-yl]methoxy}phenyl)propanoic Acid] here?
Its Ki is 1.3 nM.

With COc1ccccc1-c1nccc(COc2ccccc2C[C@@H](Oc2cccc3c2c(-c2ccc(OCCN4CCN(C)CC4)c(Cl)c2C)c(-c2ccc(F)cc2)n3C)C(=O)O)n1 [Compound 22, (2R)-2-{[(3Sa)-3-{3-Chloro-2-methyl-4-[2-(4-methylpiperazin-1-yl)ethoxy]phenyl}-2-(4-fluorophenyl)-1-methyl-1H-indol-4-yl]oxy}-3-(2-{[2-(2-methoxyphenyl)pyrimidin-4-yl]methoxy}phenyl)propanoic Acid] as the molecule, how does the Ki (MCL-1 [3]) read?
Its Ki is 2.3 nM.

And the “drop of on-target affinity” value (MCL-1 [3]; [4])?
The value was “ca. 2 fold”.

What about the “drop of cellular activity” value (NCI-H929 cells; [4]) of the same molecule?
Its value is “ca. 2 fold”.
